Tests used:
[1] = target: T1, Cytochrome P450 1A1 (Homo sapiens, UniProt P04798); test: Inhibition of human microsomal CYP1A1-dependent ethoxyresorufin-O-deethylase activity by spectrofluorimetric analysis in presence of NADPH regenerating solution
T1 sequence (P04798 whole entry): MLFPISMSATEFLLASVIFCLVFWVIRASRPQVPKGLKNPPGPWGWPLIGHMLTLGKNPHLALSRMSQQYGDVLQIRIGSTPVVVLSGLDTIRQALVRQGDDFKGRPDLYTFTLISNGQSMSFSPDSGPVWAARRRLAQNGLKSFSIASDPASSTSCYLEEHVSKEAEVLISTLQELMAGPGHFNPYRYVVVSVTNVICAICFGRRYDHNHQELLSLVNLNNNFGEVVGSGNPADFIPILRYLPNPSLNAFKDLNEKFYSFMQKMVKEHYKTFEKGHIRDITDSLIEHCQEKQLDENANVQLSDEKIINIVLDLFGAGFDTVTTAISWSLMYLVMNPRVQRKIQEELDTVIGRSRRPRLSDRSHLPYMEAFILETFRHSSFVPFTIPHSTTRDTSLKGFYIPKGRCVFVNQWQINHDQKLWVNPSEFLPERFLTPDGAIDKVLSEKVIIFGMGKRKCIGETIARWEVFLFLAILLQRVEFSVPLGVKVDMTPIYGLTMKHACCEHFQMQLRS
In short: (§1)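 Microsomal P450 (final 5 nM) in 0.1 M potassium phosphate pH 7.6 with MgCl2 at 37 °C. Substrate final 5 µM: ethoxyresorufin for 1A1/1B1, methoxyresorufin for 1A2. […] Ki was taken as the x-intercept of Dixon plots (1/v0 vs [I]). Mean ± SD of three independent experiments. Selectivity ratios are ratios of these Ki.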

[2] = target: T2, Cytochrome P450 1B1 (Homo sapiens, UniProt Q16678); test: Inhibition of human microsomal CYP1B1-dependent ethoxyresorufin-O-deethylase activity by spectrofluorimetric analysis in presence of NADPH regenerating solution
T2 sequence (Q16678 whole entry): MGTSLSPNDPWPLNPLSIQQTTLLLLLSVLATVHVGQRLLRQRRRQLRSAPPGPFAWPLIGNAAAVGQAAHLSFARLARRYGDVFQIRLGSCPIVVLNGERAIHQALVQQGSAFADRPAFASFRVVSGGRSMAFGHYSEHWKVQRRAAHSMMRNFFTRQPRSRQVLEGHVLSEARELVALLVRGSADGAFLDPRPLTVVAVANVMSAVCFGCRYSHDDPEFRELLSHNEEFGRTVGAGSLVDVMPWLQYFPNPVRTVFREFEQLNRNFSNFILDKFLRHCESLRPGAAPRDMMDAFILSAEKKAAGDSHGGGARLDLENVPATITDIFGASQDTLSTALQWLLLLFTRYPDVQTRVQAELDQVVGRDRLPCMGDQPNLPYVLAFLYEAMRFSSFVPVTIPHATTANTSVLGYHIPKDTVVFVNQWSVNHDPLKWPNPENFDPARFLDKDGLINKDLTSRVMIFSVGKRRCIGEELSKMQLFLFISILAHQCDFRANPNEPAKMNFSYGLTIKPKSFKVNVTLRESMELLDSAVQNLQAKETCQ
In short: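 Microsomal P450 (final 5 nM) in 0.1 M potassium phosphate pH 7.6 with MgCl2 at 37 °C. Substrate final 5 µM: ethoxyresorufin for 1A1/1B1, methoxyresorufin for 1A2. Ki was taken as the x-intercept of Dixon plots (1/v0 vs [I]). Mean ± SD of three independent experiments. Selectivity ratios are ratios of these Ki.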

[3] = organism: Homo sapiens; test: Selectivity ratio of Ki for human microsomal CYP1B1 to Ki for human microsomal CYP1A2; in short: as §1
[4] = target: T1, Cytochrome P450 1A1; test: Inhibition of human microsomal CYP1A1-dependent ethoxyresorufin-O-deethylase activity at 10 nM measured over 6 mins by spectrofluorimetric analysis in absence of NADPH regenerating solution; conditions: 0.1 h, 0.01 µM
In short: (§2)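 Microsomal P450 in 0.1 M potassium phosphate pH 7.6 with MgCl2 and 10 nM inhibitor in DMSO, 2 mL final. Preincubated 5 min at 37 °C either with NADPH-regenerating solution, or without it, with NADPH then added at start. Reaction started with ethoxyresorufin (final 5 µM). Resorufin formation followed 6 min at 37 °C.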

[5] = target: T2, Cytochrome P450 1B1; test: Inhibition of human microsomal CYP1B1-dependent ethoxyresorufin-O-deethylase activity at 10 nM measured over 6 mins by spectrofluorimetric analysis in absence of NADPH regenerating solution; conditions: 0.1 h, 0.01 µM; in short: as §2
[6] = target: T1, Cytochrome P450 1A1; test: Inhibition of human microsomal CYP1A1-dependent ethoxyresorufin-O-deethylase activity at 10 nM preincubated for 5 mins followed by NADPH regenerating solution and substrate addition measured over 6 mins by spectrofluorimetric analysis; conditions: 0.1 h, 0.01 µM; in short: as §2
[7] = target: T3, CYP1A2 (Homo sapiens, UniProt P05177); test: Time-dependent inhibition of human microsomal CYP1A2-dependent methoxyresorufin-O-demethylase activity by spectrofluorimetric analysis in presence of NADPH regenerating solution; conditions: human microsomal CYP1A2, probe methoxyresorufin (O-demethylation)
T3 sequence (P05177 whole entry): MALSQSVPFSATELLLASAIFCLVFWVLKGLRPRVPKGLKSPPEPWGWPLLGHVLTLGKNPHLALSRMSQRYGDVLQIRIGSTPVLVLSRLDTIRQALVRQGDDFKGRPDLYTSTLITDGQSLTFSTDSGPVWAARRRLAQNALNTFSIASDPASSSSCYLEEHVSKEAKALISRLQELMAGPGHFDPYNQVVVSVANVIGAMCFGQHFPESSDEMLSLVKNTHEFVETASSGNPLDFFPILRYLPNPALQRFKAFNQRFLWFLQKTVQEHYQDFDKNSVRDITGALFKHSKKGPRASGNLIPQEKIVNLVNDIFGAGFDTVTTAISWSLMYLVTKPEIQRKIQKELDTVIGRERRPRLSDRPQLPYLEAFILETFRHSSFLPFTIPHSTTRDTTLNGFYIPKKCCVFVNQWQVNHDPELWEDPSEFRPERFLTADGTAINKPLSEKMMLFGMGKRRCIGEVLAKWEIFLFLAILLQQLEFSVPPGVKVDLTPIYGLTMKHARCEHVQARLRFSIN
In short: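 1A2 MROD run with NADPH at 0.0125, 0.025, 0.05 and 0.1 µM inhibitor, product monitored continuously over 6 min. Activity at different times came from first derivatives of product curves, expressed as % of control remaining. KI and limiting kinact were derived from the resulting linear plot.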

[8] = target: T4, Cytochrome P450 1A2 (Homo sapiens, UniProt P05177); test: Inhibition of human microsomal CYP1A2-dependent methoxyresorufin-O-demethylase activity measured over 6 mins by spectrofluorimetric analysis; conditions: 0.1 h; in short: as §1
T4 sequence (P05177 whole entry): T3 sequence (P05177 whole entry)

[9] = target: T4, Cytochrome P450 1A2; test: Inhibition of human microsomal CYP1A2-dependent methoxyresorufin-O-demethylase activity at 10 nM measured over 6 mins by spectrofluorimetric analysis in absence of NADPH regenerating solution; conditions: 0.1 h, 0.01 µM

## Cc1cc2c(ccc3c(=O)cc(-c4ccccc4)oc32)o1
[1]
  Ki: 430 nM
[2]
  Ki: 180 nM
[3]
  Ratio Ki: 6
[4]
  inhibition (INH): Not Active
[5]
  inhibition (INH): Not Active
[6]
  inhibition (INH): Not Active
[7]
  kinact: 0.007 s⁻¹
[8]
  inhibition (INH): Dose-dependent effect
[9]
  inhibition (INH): Active
